Data on 29 molecules can be found in ChEMBL document CHEMBL3046552, “Synthesis and antiviral bioactivities of 2-cyano-3-substituted-amino(phenyl) methylphosphonylacrylates (acrylamides) containing alkoxyethyl moieties” (2010).

Holding throughout (type): functional
The test system of assay [1] is Tobacco mosaic virus. The assay is described as follows: In vivo antiviral activity against Tobacco mosaic virus (TMV) infected left side of tobacco leaves assessed as protective effect by decreasing local lesion number at 500 mg/l treated 12 hr before viral inoculation measured at 3-4 days after viral challenge. Put shortly:
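Protective mode: compound solution smeared on the left half of same-age N. tabacum leaves, solvent on the right half as control. After 12 h, the leaves were dusted with silicon carbide and brush-inoculated with TMV at 6 × 10^-3 mg/mL. Local lesions counted 3-4 days after inoculation.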

Assay [2] has as its system Tobacco mosaic virus. The assay is described as follows: In vivo antiviral activity against Tobacco mosaic virus (TMV) infected left side of tobacco leaves assessed as inactivation effect by decreasing local lesion number at 500 mg/l co-incubated with virus for 30 min before inoculation onto leaves measured at 3-4 days after viral challenge. Put shortly: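 TMV, purified from infected N. tabacum leaves by grinding in phosphate buffer and PEG precipitation at 4 °C, was mixed with an equal volume of compound solution for 30 min. The mixture was inoculated on the left half of the leaf and a solvent-virus mixture on the right half as control. Local lesions recorded 3-4 days later.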

In assay [3] the test system is Tobacco mosaic virus. The assay is described as follows: In vivo antiviral activity against Tobacco mosaic virus (TMV) infected left side of tobacco leaves assessed as curative effect by decreasing local lesion number at 500 mg/l treated after viral inoculation measured at 3-4 days after viral challenge. The essentials:
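Curative mode: N. tabacum leaves of the same age; compound solution smeared on left half, solvent on right half as control. Local lesions counted 3-4 days after inoculation; three repeats per compound. Inhibition rate derived from average lesion numbers of treated versus untreated control halves. TMV purified from infected leaves (PEG precipitation, 4 °C).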

SMILES strings stand for the structures.

One may read the inhibition in vivo as the change of the read-out against control, counted positive when it falls. Consider `CCOC(=O)/C(C#N)=C(\NC(c1ccccc1)P(=O)(OCCOC)OCCOC)SC` (configuration not stated), for which the results for the inhibition in vivo at 500 µg/mL in assay [1], in assay [2] and in assay [3] were 21%, 28.3% and 32.1%, respectively.
For `COCCOC(=O)/C(C#N)=C(\NC(c1ccccc1)P(=O)(OCCOC)OCCOC)SC` (configuration not stated), the inhibition in vivo at 500 µg/mL in assay [1] is 40%; in assay [2], 41.9%; in assay [3] it was 43.1%.
In the case of `CCOCCOC(=O)/C(C#N)=C(\NC(c1ccccc1)P(=O)(OCCOC)OCCOC)SC` (configuration not stated), the inhibition in vivo at 500 µg/mL in assay [1] came out at 0%; in assay [2] it was 12.2%; in assay [3] it was 23.7%.
`COCCOP(=O)(OCCOC)C(N/C(SC)=C(/C#N)C(=O)OCCOc1ccccc1)c1ccccc1` (configuration not stated): the inhibition in vivo at 500 µg/mL is 14.4% in assay [1], 21% in assay [2] and 31% in assay [3].
Consider `COCCOP(=O)(OCCOC)C(N/C(SC)=C(/C#N)C(N)=O)c1ccccc1` (configuration not stated), for which the inhibition in vivo at 500 µg/mL stood at 50% in assay [1], 66.7% in assay [2] and 43.2% in assay [3].
As to `COCCOP(=O)(OCCOC)C(N/C(SC)=C(/C#N)C(=O)NCc1ccccc1)c1ccccc1` (configuration not stated), the inhibition in vivo at 500 µg/mL in assay [1] was 39.7%; in assay [2], 32.1%; in assay [3] it was 29.6%.
With `COCCOP(=O)(OCCOC)C(N/C(SC)=C(/C#N)C(=O)OC)c1ccccc1F` (configuration not stated), the inhibition in vivo at 500 µg/mL in assay [1] was determined as 22%; in assay [2], 41%; in assay [3], 34.5%.
`CCOC(=O)/C(C#N)=C(\NC(c1ccccc1F)P(=O)(OCCOC)OCCOC)SC` (configuration not stated): the results for the inhibition in vivo at 500 µg/mL in assay [1], in assay [2] and in assay [3] were 0%, 0% and 21.7%, respectively.
As for `COCCOC(=O)/C(C#N)=C(\NC(c1ccccc1F)P(=O)(OCCOC)OCCOC)SC` (configuration not stated), the inhibition in vivo at 500 µg/mL in assay [1] is 0%; in assay [2], 0%; in assay [3] it was 9.9%.
Consider `CCOCCOC(=O)/C(C#N)=C(\NC(c1ccccc1F)P(=O)(OCCOC)OCCOC)SC` (configuration not stated), for which the values for the inhibition in vivo at 500 µg/mL in assay [1], in assay [2] and in assay [3] were 21.9%, 33.3% and 31.4%, respectively.
As for `COCCOP(=O)(OCCOC)C(N/C(SC)=C(/C#N)C(=O)OCCOc1ccccc1)c1ccccc1F` (configuration not stated), the inhibition in vivo at 500 µg/mL in assay [1] amounted to 29%; in assay [2], 44%; in assay [3], 41.8%.
With `COCCOP(=O)(OCCOC)C(N/C(SC)=C(/C#N)C(N)=O)c1ccccc1F` (configuration not stated), the inhibition in vivo at 500 µg/mL in assay [1] worked out at 30%; in assay [2] it was 44.8%; in assay [3], 22%.
As to `COCCOP(=O)(OCCOC)C(N/C(SC)=C(/C#N)C(=O)NCc1ccccc1)c1ccccc1F` (configuration not stated), the inhibition in vivo at 500 µg/mL in assay [1] was 39.9%; in assay [2] it was 40.8%; in assay [3], 28.6%.
The like results for `CCOCCOP(=O)(OCCOCC)C(N/C(SC)=C(/C#N)C(=O)OC)c1ccccc1` (configuration not stated) were, in that order, 0%, 0% and 4.3%.
The like results for `CCOCCOP(=O)(OCCOCC)C(N/C(SC)=C(/C#N)C(=O)OCC)c1ccccc1` (configuration not stated) were, in that order, 45.9%, 35.4% and 51.1%.
The like results for `CCOCCOP(=O)(OCCOCC)C(N/C(SC)=C(/C#N)C(=O)OCCOC)c1ccccc1` (configuration not stated) were, in that order, 60.2%, 78.9% and 58.8%.
As to `CCOCCOC(=O)/C(C#N)=C(\NC(c1ccccc1)P(=O)(OCCOCC)OCCOCC)SC` (configuration not stated), the inhibition in vivo at 500 µg/mL in assay [1] amounted to 40.7%; in assay [2] it was 29.5%; in assay [3], 46.4%.
As for `CCOCCOP(=O)(OCCOCC)C(N/C(SC)=C(/C#N)C(=O)OCCOc1ccccc1)c1ccccc1` (configuration not stated), the inhibition in vivo at 500 µg/mL turned out to be 3.8% in assay [1], 31.9% in assay [2] and 44.1% in assay [3].
Regarding `CCOCCOP(=O)(OCCOCC)C(N/C(SC)=C(/C#N)C(N)=O)c1ccccc1` (configuration not stated), the inhibition in vivo at 500 µg/mL in assay [1] stood at 54.4%; in assay [2], 80%; in assay [3] it was 56.7%.
In the case of `CCOCCOP(=O)(OCCOCC)C(N/C(SC)=C(/C#N)C(=O)NCc1ccccc1)c1ccccc1` (configuration not stated), the inhibition in vivo at 500 µg/mL in assay [1] is 34.5%; in assay [2], 40.1%; in assay [3], 47.3%.
As for `CCOCCOP(=O)(OCCOCC)C(N/C(SC)=C(/C#N)C(=O)OC)c1ccccc1F` (configuration not stated), the inhibition in vivo at 500 µg/mL in assay [1] came out at 0%; in assay [2] it was 12%; in assay [3], 33%.
For `CCOCCOP(=O)(OCCOCC)C(N/C(SC)=C(/C#N)C(=O)OCC)c1ccccc1F` (configuration not stated), the inhibition in vivo at 500 µg/mL in assay [1] came to 12.9%; in assay [2], 33.4%; in assay [3], 45.6%.
For the molecule `CCOCCOP(=O)(OCCOCC)C(N/C(SC)=C(/C#N)C(=O)OCCOC)c1ccccc1F` (configuration not stated), the inhibition in vivo at 500 µg/mL in assay [1] was 58.9%; in assay [2], 85.5%; in assay [3] it was 60%.
As for `CCOCCOC(=O)/C(C#N)=C(\NC(c1ccccc1F)P(=O)(OCCOCC)OCCOCC)SC` (configuration not stated), the results for the inhibition in vivo at 500 µg/mL in assay [1], in assay [2] and in assay [3] were 31%, 40.2% and 41.9%, respectively.
Take `CCOCCOP(=O)(OCCOCC)C(N/C(SC)=C(/C#N)C(=O)OCCOc1ccccc1)c1ccccc1F` (configuration not stated): the inhibition in vivo at 500 µg/mL in assay [1] amounted to 30.7%; in assay [2] it was 23.7%; in assay [3], 27.7%.
For the molecule `CCOCCOP(=O)(OCCOCC)C(N/C(SC)=C(/C#N)C(N)=O)c1ccccc1F` (configuration not stated), the inhibition in vivo at 500 µg/mL in assay [1] was found to be 30%; in assay [2], 33.9%; in assay [3], 30.6%.
Consider `CCOCCOP(=O)(OCCOCC)C(N/C(SC)=C(/C#N)C(=O)NCc1ccccc1)c1ccccc1F` (configuration not stated), for which the values for the inhibition in vivo at 500 µg/mL in assay [1], in assay [2] and in assay [3] were 55.4%, 79.9% and 54.3%, respectively.
The like results for `COCCOP(=O)(OCCOC)C(N/C(SC)=C(/C#N)C(=O)OC)c1ccccc1` (configuration not stated) were, in that order, 0%, 0% and 28.8%.
Consider `CNCC(=O)N[C@@H](CO)C(=O)N[C@H]1[C@H](O)[C@@H](O)[C@H](n2ccc(N)nc2=O)O[C@@H]1C(N)=O` [NINGNANMYCIN], for which the inhibition in vivo at 500 µg/mL in assay [1] came out at 57.7%; in assay [2], 96%; in assay [3] it was 58.9%.
